Assay outcomes deposited in PubChem by Sanford-Burnham Center for Chemical Genomics.
Shown are actives, neighbours in structure and some others; about 1.5% of the full set was active somewhere.
EBI2 antag: antagonists of human EBI2 receptor. actives 0.81% (n = 360,000). P32249. inhibition, % at 5 µM. EBI2 beta-arrestin recruitment, luminescence, 7a,25-OHC stimulated. AID 651636; in the data active = inhibition above about 38%;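 also: enzyme fragment complementation signal reports receptor beta-arrestin coupling in cells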
APJ agonist: APJ receptor agonism | CHO-K1 APJ PathHunter beta-arrestin, luminescence; 0% DMSO wells, 100% apelin | activation, % at 20 µM | actives 0.11% (n = 330,000) | AID 2520;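 active = activation more than six SD over the plate average, tested at 20 µM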
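Assay system: engineered CHO-K1 APJ arrestin reporter cells; Amount: 1000 CHO-K1 reporter cells seeded per well; Dosing: one dose, 20 µM compound, 1% DMSO; Times: compound stimulation 90 min at 25 °C, detection 60 min; Measured by: luminescent beta-gal fragment complementation, chemiluminescent substrate; Read-out: APJ–arrestin association signal; Controls: DMSO vs Apelin-13 10 nM.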
CXCR6 block: blocks human CXCR6 beta-arrestin recruitment; inhibition, % at 20 µM; actives 0.36% (n = 360,000); CHO-K1 PathHunter CXCR6 beta-arrestin, luminescence; AID 602244; in the data active = inhibition above about 34%, passing the limit was not always enough;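 also: antagonist mode with CXCL16 agonist at 10 nM final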
APJ antagonist: APJ receptor antagonism; P35414; CHO-K1 APJ beta-arrestin complementation, luminescence; inhibition, % at 20 µM; actives 0.32% (n = 330,000); AID 2521;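 active = inhibition above about 40% at 20 µM, limit read from the data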;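 also: cells challenged with 10 nM apelin-13 agonist together with compound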
CCR6 antagonist: blocks CCL20-driven beta-arrestin recruitment at human CCR6. CHO-K1 CCR6 PathHunter beta-arrestin, luminescence, CCL20-stimulated. inhibition, % at 20 µM. actives 0.49% (n = 340,000). AID 493098;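 active = compounds whose inhibition of the agonist-driven luminescence signal at 20 µM reaches about 50%, limit read from the data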;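 also: cells stimulated with CCL20 at 14 nM final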
Target sequence (P51684 whole entry, looked up): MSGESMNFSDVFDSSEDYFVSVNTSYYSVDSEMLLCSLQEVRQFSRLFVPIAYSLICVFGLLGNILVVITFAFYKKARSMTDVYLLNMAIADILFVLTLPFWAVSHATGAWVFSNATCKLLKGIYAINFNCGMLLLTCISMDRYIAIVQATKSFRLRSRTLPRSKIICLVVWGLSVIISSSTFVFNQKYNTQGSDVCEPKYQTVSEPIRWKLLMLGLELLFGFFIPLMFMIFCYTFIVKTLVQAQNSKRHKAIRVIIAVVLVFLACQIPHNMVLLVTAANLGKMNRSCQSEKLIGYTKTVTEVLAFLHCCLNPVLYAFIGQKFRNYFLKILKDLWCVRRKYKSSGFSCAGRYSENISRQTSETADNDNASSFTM
Numbers stand for hits; - = inactive; . = no result given; ! = not confirmed by another sample.

SMILES	EBI2 antag	APJ agonist	CXCR6 block	APJ antagonist	CCR6 antagonist
Cc1ccc(C(=O)ONc2ccc(N=NC(=O)c3ccccc3O)cc2)cc1	-	-	-	-	56
CCC1(CC)C(C#N)C(=O)NC(=O)C1C#N (stereo unspecified)	-	.	-	.	-
CCCCCOc1ccc(/C=c2\sc3nc(=O)c(-c4ccccc4)nn3c2=O)cc1OC	-	-	-	-	-
Cc1ccn2c(=O)c(C(=O)NC3CCCCC3C)c(O)nc2c1 (stereo unspecified)	-	-	-	-	-
CN(C)c1ccc(Cc2cc3c(O)ccc(O)c3cc(Cc3ccc(N(C)C)cc3)c2=O)cc1	-	.	34	.	.
CCN(CC)C(=O)CSc1nc2c(sc(=S)n2CC)c(=O)n1-c1ccccc1	-	-	-	-	-
[O-]/[N+](=N\Nc1ccc(Cl)cc1)c1ccccc1	-	.	-	.	-
CC(C)COCc1ccc(O)c2ncccc12	44	-	-	-	-
CCC(C(=O)OCC(=O)Nc1ccc(OC)cc1OC)c1ccccc1 (stereo unspecified)	-	-	-	-	-
CCOC(=O)c1ccc(N=c2sc(C(=O)OC)cc(=O)n2Cc2ccc3c(c2)OCO3)cc1	73	-	-	-	-
CCc1nc2c(OCc3ccc(F)c(F)c3)cccn2c1N(C)C(=O)c1ccncc1	-	.	-	.	.
Cc1ccccc1OCC(=O)N1CCC2(CC1)CC(=O)c1ccccc1O2	-	-	-	-	-
O=C(C(=Cc1ccccc1)CN1CCCCC1)c1ccccc1	-	.	-	.	-
COc1ccc(C(C)=O)cc1COC(=O)c1ccc(C)c(S(=O)(=O)N2CCOCC2)c1	-	-	-	-	-
Cc1ccc(-c2oc3ccccc3c(=O)c2O)cc1	-	-	52	-	-
CCOc1ccc2nc(NC(=O)c3ccccn3)sc2c1	60	-	58	79	79
CC1=CC(=Nc2c(C)n(C)n(-c3ccccc3)c2=O)C=C(C)C1=O	-	-	-	-	-
O=C(CSc1nc(-c2ccc(F)cc2)nc2c1Cc1ccccc1O2)Nc1cccc(C(=O)O)c1	-	.	-	.	51.9
O=S(=O)(Nc1cccc2ncccc12)c1cccs1	60	-	79	88	88
O=C(CN1CCN(S(=O)(=O)c2ccc(Br)cc2)CC1)Nc1ccc2c(c1)OCO2	-	-	62	-	-
CCN(CC)c1ccc(/C=C(\C#N)C(=O)c2ccc(Br)cc2)cc1	45	.	-	.	-
CCOc1ccc(C(=O)OCC(=O)NC2CCCCCCC2)cc1	-	-	-	-	-
CCc1ccc(C(=O)/C=C/c2ccc([N+](=O)[O-])o2)cc1	-	-	-	-	-
Cc1ccc(-c2csc(N/N=C/c3ccco3)n2)cc1	-	-	-	-	-
Cn1c(O)c(N=Nc2ccccc2)c2ccccc21	-	-	-	-	-
SMILES	EBI2 antag	APJ agonist	CXCR6 block	APJ antagonist	CCR6 antagonist
O=C(N/N=C/c1cc(Cl)ccc1O)c1ccncc1	49.5	-	-	-	-
CC(=O)Nc1ccc(S(=O)(=O)N(Cc2ccccc2)c2ccccc2F)cc1	-	-	-	-	-
O=C(/C=C/c1ccc2c(c1)OCO2)N1CCCCC1	-	-	-	-	-
CCOC(=O)C1=NNC(C(=O)c2ccc(Cl)cc2)C1c1ccc(OC)cc1 (stereo unspecified)	-	-	-	65	-
COc1cc(OC)cc(C(=O)Nc2nc(-c3ccccc3)c(-c3ccccc3)o2)c1	-	-	-	-	62
COc1ccc(NC(=O)CCNS(=O)(=O)c2cc(Br)ccc2Br)cc1S(N)(=O)=O	-	-	-	-	-
CCOC(=O)CSC1=NC(=O)/C(=C\c2ccc(OC(C)=O)cc2)S1	-	-	-	-	78
NNc1nc(-c2ccccc2)cs1	-	-	-	-	59
N#Cc1ccccc1Cn1cc(/C=C/[N+](=O)[O-])c2ccccc21	-	-	-	-	55
COc1cc([N+](=O)[O-])cc(/C=C2/SC(=S)N(Cc3ccccc3)C2=O)c1O	-	.	-	.	-
COc1ccc(OC)c(NC(=O)CCNS(=O)(=O)c2ccc3c(c2)CC(C)N3C(C)=O)c1 (stereo unspecified)	-	.	-	.	.
CC(=O)CC1OC(=O)C(Br)=C1NCc1ccccc1 (stereo unspecified)	-	-	-	-	61
COc1ccc2c3c(n(C(=O)OC(C)(C)C)c2c1)C1CC=C(COC(C)=O)CN1CC3 (stereo unspecified)	-	.	.	.	.
CN(C)c1ccc(-c2ccnc3c2CC(C)(C(=O)Nc2ccc(Cl)c(C(F)(F)F)c2)O3)cc1 (stereo unspecified)	-	.	-	.	.
COc1ccc(NC(=O)c2cc(S(=O)(=O)N3CCc4ccccc43)cn2C)c(OC)c1	66	-	-	-	-
O=C1/C(=C/c2cccc(O)c2)SC(=S)N1CC1CCCO1 (stereo unspecified)	-	-	-	-	-
COC(=O)c1ccc(NC(=O)CCN2C(=O)CSC2=O)cc1	-	-	-	-	-
Cc1cc(Br)c2c(c1)/C(=C/C(=O)c1cccs1)C(=O)N2	-	-	-	-	-
Cc1cccc2c1NC(=O)/C2=C\C(=O)c1cccs1	43	-	-	-	-
Cc1ccc(C(C)NC(=O)c2ccc3c(c2)OCO3)cc1C (stereo unspecified)	-	-	-	-	-
O=[N+]([O-])c1c(Nc2ccccc2O)cc(Cl)c2nonc12	61	-	107	93	106
CCCCNC(=O)C[C@@H]1C[C@@]2(C(=O)OCC)CCCC=C2N(Cc2ccco2)C1=O	-	.	-	.	.
NS(=O)(=O)c1ccc(CCNC(=O)CCNC(=O)c2ccco2)cc1	-	-	-	-	-
Cc1nc2ccc(NC(=O)c3cc([N+](=O)[O-])cc([N+](=O)[O-])c3Cl)cc2s1	-	.	-	.	97
CCOc1cc(CNC(C)(C)CO)cc(Br)c1OCc1ccc(Cl)cc1Cl	-	-	-	-	50
SMILES	EBI2 antag	APJ agonist	CXCR6 block	APJ antagonist	CCR6 antagonist
COc1cccc2sc(N3CCN(C(=O)c4ccc([N+](=O)[O-])o4)CC3)nc12	-	-	-	-	-
CCOC(=O)C1CCN(C(=O)c2ccc3c(=O)n4nc(Nc5ccccc5OC)sc4nc3c2)CC1	-	.	-	.	.
O=C(CCN1C(=O)/C(=C/c2ccccc2Cl)SC1=S)NNC(=O)c1cccnc1	-	-	-	-	-
COc1cc(N=C2C(=O)N3c4c(cccc42)C(C)=CC3(C)C)cc(OC)c1	-	-	-	-	61
CCCOCc1ccc(O)c2ncccc12	46	-	-	-	-
C[N+](C)(CC#Cc1ccccc1)CC(=O)c1ccccc1	-	-	-	-	-
